Usually Kd stands for a measure of binding affinity in units of concentration. A lower Kd goes with a tighter complex.

Each structure is given as a SMILES string.

This note sets out measurements from PMC3065392 (Lipids, 2010).

This test deals with T1, ADRP (adipose differentiation-related protein) (Mus musculus, UniProt P43883).
T1 sequence (P43883 2-425): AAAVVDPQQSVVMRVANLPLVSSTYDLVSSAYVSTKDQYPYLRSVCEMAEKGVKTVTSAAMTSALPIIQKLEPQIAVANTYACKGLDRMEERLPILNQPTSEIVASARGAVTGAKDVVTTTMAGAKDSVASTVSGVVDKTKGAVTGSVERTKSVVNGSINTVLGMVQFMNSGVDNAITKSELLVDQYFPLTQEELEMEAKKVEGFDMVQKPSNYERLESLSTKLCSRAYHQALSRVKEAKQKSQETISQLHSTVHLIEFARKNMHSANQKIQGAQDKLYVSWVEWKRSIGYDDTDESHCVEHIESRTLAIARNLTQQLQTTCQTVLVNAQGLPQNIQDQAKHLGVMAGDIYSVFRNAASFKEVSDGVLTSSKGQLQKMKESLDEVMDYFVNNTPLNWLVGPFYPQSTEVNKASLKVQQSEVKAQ
The experiment in a line: fluorescence saturation binding titration, single-site fit. Summed up:
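Stepwise titration of the NBD-labelled lipid (NBD-sphingomyelin or NBD-phosphatidylcholine, 100 µM stock) into ADRP (180 nM) in 10 mM phosphate buffer, pH 7.4. After each addition, samples were mixed 3–4 min at 25°C and the NBD probe was excited; emission 490–600 nm was integrated and corrected for blank and background. Kd and Bmax come from a single-site fit of three independent measurements (mean ± SE).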

The compound `CCCCCCCCCCCCCCCC(=O)OC[C@H](COP(=O)([O-])OCC[N+](C)(C)C)OC(=O)CCCCCNc1ccc([N+](=O)[O-])c2nonc12` [NBD-phosphatidylcholine, 2-(6-(7-nitrobenz-2-oxa-1,3-diazol-4-yl)amino)hexanoyl-1-hexadecanoyl-sn-glycero-3-phosphocholine] came in with an equilibrium dissociation constant (Kd) of 15 ± 3 nM. For `CCCCCCCCCCCCC/C=C/[C@@H](O)[C@H](COP(=O)([O-])OCC[N+](C)(C)C)NC(=O)CCCCCNc1ccc([N+](=O)[O-])c2nonc12` [NBD-sphingomyelin, 6-((N-(7-nitrobenz-2-oxa-1,3-diazol-4-yl)amino)-hexanoyl)sphingosyl-phosphocholine], binding was put at a Kd of 257 ± 64 nM.
